Shown are actives, neighbours in structure and some others; about 3.8% of the full set was active somewhere.
RGS4 block – RGS4 inhibitors, primary screen, cell-based, HEK293 M3R inducible RGS4, calcium flux; Regulator of G-protein signaling 4 (Homo sapiens), P49798; Fluo-4 calcium flux; stronger effect = higher value; triggered by carbachol at its EC20; B-score at 10 µM; 0.45% of 310,000 active;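 active = B-score, a plate-corrected calcium signal, over three deviations above library mean, with baseline fluorescence within five deviations of library mean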;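 note: RGS4 expression induced by doxycycline in cells with stable M3 receptor; B-score is computed from the integrated fluorescence ratio over baseline after carbachol; higher B-score means a larger calcium signal and so more RGS4 inhibition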
Target sequence (P49798 whole entry, looked up): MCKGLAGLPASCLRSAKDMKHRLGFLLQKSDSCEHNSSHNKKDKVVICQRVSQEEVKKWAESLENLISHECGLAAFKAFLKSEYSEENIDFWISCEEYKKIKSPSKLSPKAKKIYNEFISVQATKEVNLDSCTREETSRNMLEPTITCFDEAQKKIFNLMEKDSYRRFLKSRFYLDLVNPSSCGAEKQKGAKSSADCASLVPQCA
Lipid droplet – inhibitors of hepatocyte lipid droplet formation, primary screen, imaging, high-throughput imaging, BODIPY stain. AML12 mouse hepatocytes, oleate lipid droplets. inhibition, % at 6.5 µM. 0.4% of 240,000 active. AID 1656, 2009;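 active = lipid droplet intensity inhibited by at least 50%, with more than 500 cells counted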
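material = mouse AML12 hepatocyte cell line, fixed after treatment | also added = 100 µM oleic acid challenge | doses = compound at 6.5 µM only | schedule = overnight exposure | technique = Image-based BODIPY and DAPI two-channel analysis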
MrgX1 agonist – agonists of human MrgX1 receptor, primary screen, HEK293 cells, Fluo-4 calcium flux; Fluo-4 calcium fluorescence, agonist mode; stronger effect = higher value; B-score at 10 µM; 0.44% of 310,000 active; AID 588627, 2011;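 active = calcium response B-score plate-corrected fluorescence ratio at least 3 library SD, with starting fluorescence B-score inside 5 SD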
Target sequence (Q96LB2 whole entry, looked up): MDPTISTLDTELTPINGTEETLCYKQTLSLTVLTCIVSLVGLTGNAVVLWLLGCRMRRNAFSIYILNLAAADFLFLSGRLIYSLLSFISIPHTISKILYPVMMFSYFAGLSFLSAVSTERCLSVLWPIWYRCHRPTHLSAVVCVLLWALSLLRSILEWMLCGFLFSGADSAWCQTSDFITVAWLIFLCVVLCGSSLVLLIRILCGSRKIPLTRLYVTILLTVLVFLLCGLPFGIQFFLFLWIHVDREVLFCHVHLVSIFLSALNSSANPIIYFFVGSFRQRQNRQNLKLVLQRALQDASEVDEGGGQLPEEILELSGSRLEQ
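Material: HEK293 cells stably expressing human MrgX1 receptor | Quantity: 15,000 cells per well | Times: Cells plated overnight, dye loaded 0.5 h 37 °C, 0.5 h room temperature | Measured by: Kinetic Fluo-4 NW fluorescence of intracellular calcium | Control set: Positive and negative controls per plate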
RGS4 act – RGS4 potentiators or activators, primary screen, cell-based, HEK293 M3R inducible RGS4, calcium flux; carbachol calcium flux Fluo4; stronger effect = lower value; B-score at 10 µM; 0.92% of 310,000 active;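 active = B-score of the integrated calcium signal more than 4 SD below the library mean, with starting fluorescence not abnormally high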;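 note: negative B-score means reduced calcium response which marks RGS4 activation or potentiation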
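System: HEK293 FlpIn-TREx cells, stable M3R, doxycycline-inducible RGS4. Timing: overnight RGS4 induction, 30 min dye load 37 °C, 20 min compound RT. Also added: carbachol, ECmax concentration. Measured by: Fluo4 fluorescence kinetic imaging of calcium. Evaluation: integrated calcium ratio converted to B score.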
MrgX1 PAM – positive allosteric modulators of MrgX1, primary screen, HEK293 cells, Fluo-4 calcium flux; Mas-related G-protein coupled receptor member X1 (Homo sapiens), Q96LB2; FDSS; stronger effect = higher value; B-score at 10 µM; 0.63% of 310,000 active; AID 588675, 2011;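 active = plate-corrected calcium response at least 3 library SD above typical, normal starting fluorescence, not activating the receptor alone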;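 note: compound read alongside a low EC10 to EC30 dose of BAM8-22 agonist; peak minus trough fluorescence over baseline measured at the second addition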
MrgX1 antag – antagonists of human MrgX1 receptor, primary screen, HEK293 cells, Fluo-4 calcium flux | Mas-related G-protein coupled receptor member X1 (Homo sapiens), Q96LB2 | BAM8-22 antagonism; stronger effect = lower value | B-score at 10 µM | 1.3% of 310,000 active | AID 588676, 2011;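 active = calcium-response B-score plate-corrected more than 3 library SD below zero, starting fluorescence within 5 deviations, no agonist response on first addition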;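 note: peak minus trough fluorescence over baseline after final BAM8-22 challenge near maximal dose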
MrgX1 allo conf – MrgX1 positive allosteric modulators, duplicate retest, confirmation, HEK293 cells, Fluo-4 calcium flux; 13% of 1,200 active; activation (ratio percentage), % at 10 µM; Fluo-4 calcium fluorescence, FDSS; AID 602413, 2012; shares compounds with MrgX1 PAM;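 active = ratio at least 3 SD above the weak peptide control, stable starting fluorescence, no direct agonism earlier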;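 note: compound followed by low BAM8-22 agonist challenge near EC20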
MrgX1 ant reconf – MrgX1 receptor antagonists, duplicate retest, confirmation, HEK293 cells, Fluo-4 calcium flux. AID 602420, 2012. 19% of 2,300 active. BAM8-22 calcium flux; stronger effect = lower value. shares compounds with MrgX1 antag. remaining BAM8-22 calcium response % of control (stronger effect = lower value), % at 10 µM;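 active = remaining agonist calcium response no higher than 100% minus 3 SD of agonist-only control wells, with starting fluorescence near control levels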;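 note: agonist BAM8-22 given at a near maximal EC90 to ECmax level; peak minus minimum fluorescence divided by baseline after agonist addition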
HEK293 Ca flux – nonspecific calcium signal in parental HEK293, confirmation, counter-screen for MrgX1 antagonist project, parental HEK293 cells, Fluo-4 calcium flux; Fluo-4 calcium fluorescence, FDSS; 2% of 4,000 active; shares compounds with MrgX1 antag; fluorescence ratio F(max-min)/F0 at 10 µM;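 active = duplicate-averaged calcium fluorescence ratio at least three times the standard deviation of buffer wells, a nonspecific response in parental cells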
HEK293 Ca counter – calcium response in parental HEK293 cells, primary screen, counter-screen for MrgX1 allosteric activator project, cell-based, Fluo-4 calcium flux, duplicate; Fluo-4 fluorescence ratio; stronger effect = higher value; 0.4% of 4,000 active; fluorescence ratio F(max-min)/F0 at 10 µM; shares compounds with MrgX1 antag;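 active = calcium fluorescence ratio, averaged over duplicates, at least 3 SD of the buffer-well ratio, meaning a nonspecific response in receptor-free cells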;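 note: untransfected parental HEK293 lacking MrgX1 used as counterscreen for MrgX1 allosteric activators; fluorescence change taken during the second addition on a kinetic imager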
HEK293 Ca cntr2 – calcium response in parental HEK293 cells, primary screen, counter-screen for MrgX1 agonist project, cell-based, Fluo-4 calcium flux, duplicate, agonist mode; shares compounds with MrgX1 antag; Fluo-4 calcium fluorescence (FDSS); stronger effect = higher value; fluorescence ratio F(max-min)/F0 at 10 µM; 8.7% of 4,000 active;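 active = calcium fluorescence ratio at least three times the spread of buffer wells, meaning a non-specific response in parental cells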
A number is an active result; . = inactive; / = not tested or not shown.

SMILES	RGS4 block	Lipid droplet	MrgX1 agonist	RGS4 act	MrgX1 PAM	MrgX1 antag	MrgX1 ant reconf	HEK293 Ca flux	HEK293 Ca counter	HEK293 Ca cntr2	others
CCOC(=O)C1(C)C=C(Nc2ccc(NC(C)=O)cc2)C(=O)N1c1ccc(NC(C)=O)cc1 (stereo not drawn)	.	.	.	.	.	.	/	/	/	/
COc1ccc(C(=O)NCCS(=O)(=O)NCc2ccc(C)cc2)cc1	.	/	.	.	.	.	/	/	/	/
CCOC(=O)c1cnc(Nc2nc3ccccc3o2)nc1CSc1nnc(C)s1	.	/	.	.	.	-5.3	.	.	.	.
CCOc1ccccc1N(CC(=O)OC)S(C)(=O)=O	.	/	.	.	.	-6.16	.	.	.	.
O=C(C1=C(O)C(=O)N(CC2CCCO2)C1c1ccccc1Cl)c1ccco1 (stereo not drawn)	.	.	.	.	.	.	/	/	/	/
O=C(COC(=O)c1cc(Br)ccc1O)NC1CCCCCC1	.	/	.	.	.	.	/	/	/	/
COC(C[C@H](O)C[C@@H](O)COCc1ccccc1)OC	.	.	/	.	/	/	/	/	/	/
CC(=O)c1cccc(NC(=O)Nc2ccc3c(c2)N(C)C(=O)CS3)c1	.	.	.	.	.	-9.01	3.0%	.	.	.
CCSc1nc2ccccc2c(=O)n1Cc1ccc(F)cc1	.	.	.	.	9.82	.	/	.	.	.	MrgX1 allo conf=.
O=C(CS(=O)(=O)c1c[nH]c2ccccc12)NC1CCCCC1	.	.	.	.	.	-10.4	.	.	.	.
O=C(Nc1nc(-c2cccs2)c(C(=O)C(F)(F)F)s1)c1ccco1	.	.	.	.	7.6	.	/	.	.	.	MrgX1 allo conf=.
Cc1ccc(NC(=O)c2nc[nH]c2C(=O)N2CCC(C)CC2)cc1	.	.	.	.	9.07	.	/	.	.	.	MrgX1 allo conf=.
Cc1ccc(NC(=S)NCCc2ccccc2)c(C)c1	.	.	.	.	.	-5.2	.	.	.	.
COc1cccc(Oc2nc(-c3ccncc3)nc3ccccc23)c1	.	.	.	.	.	.	/	/	/	/
CCc1cc2cc(C)ccc2nc1SCC(=O)N1CCN(C(=O)c2ccco2)CC1	/	/	.	/	11.1	.	/	.	.	.	MrgX1 allo conf=.
O=C(OCc1nnc(-c2ccccc2)o1)C1CC(=O)N(c2ccccc2)C1 (stereo not drawn)	.	.	.	.	.	.	/	/	/	/
Cc1cccc(C(=O)N=c2c(C#N)cc3c(=O)n4cccc(C)c4nc3n2Cc2ccco2)c1	.	.	.	.	.	.	/	/	/	/
CC(=O)c1ccc(N2Cc3ccccc3/C2=N\C(=O)Nc2ccc(Cl)cc2)cc1	.	.	.	.	.	.	/	/	/	/
CCC1(c2ccc(F)cc2)NC(=O)N(CC(=O)c2cc(C)n(C3CC3)c2C)C1=O (stereo not drawn)	.	/	.	.	.	-6.26	.	.	.	51
Cc1cc(C)nc(-n2nc(C)c(Sc3ccc(F)cc3)c2N)n1	.	/	.	.	11.1	.	/	.	.	.	MrgX1 allo conf=.
Cc1nc(-c2cc(C#N)c(Sc3cccc(C(F)(F)F)c3)nc2C)cs1	.	.	.	.	.	.	/	/	/	/
COc1ccc(C=O)cc1Cn1cnc2c(cnn2C)c1=O	.	.	.	.	.	.	/	/	/	/
C=CCNC(=S)Nc1ccc(OC)c(S(=O)(=O)N2CCOCC2)c1	.	.	.	.	8.73	.	/	.	.	.	MrgX1 allo conf=.
Cc1ccc(N=C(N)N=C(N)N)c(C)c1	.	.	.	.	.	.	/	/	/	/
COc1nc(NCCc2ccc(OC)c(OC)c2)nc(OC)n1	.	.	.	.	.	.	/	/	/	/
SMILES	RGS4 block	Lipid droplet	MrgX1 agonist	RGS4 act	MrgX1 PAM	MrgX1 antag	MrgX1 ant reconf	HEK293 Ca flux	HEK293 Ca counter	HEK293 Ca cntr2	others
COc1cccc(CNc2ncnc3cc(OC)c(OC)cc23)c1	.	.	.	.	.	.	/	/	/	/
COC1=CC(=O)CC(C)C12Oc1cc(OC)cc(OC)c1C2=O (stereo not drawn)	.	.	.	.	.	-5.9	.	.	.	.
CC(C)C[C@H]1CN=C(Nc2ccccc2)N1CC1CCCC1	.	/	.	.	.	.	/	/	/	/
CCOc1cc2c(cc1C=O)OC(C)C2 (stereo not drawn)	.	.	.	.	.	.	/	/	/	/
Nc1nc2ccccc2n1CCOc1ccc(Br)cc1	.	.	.	.	.	.	/	/	/	/
CS(=O)(=O)N(CC(=O)N1CCN(Cc2ccccc2)CC1)c1cccc([N+](=O)[O-])c1	.	.	.	.	.	.	/	/	/	/
CNc1nc(Sc2ccccc2)cc(C(F)(F)F)n1	.	/	.	.	21.5	.	/	.	.	.	MrgX1 allo conf=.
CNC(=O)[C@H]1O[C@@H](n2cnc3c(NCc4cccc(I)c4)ncnc32)[C@H](O)[C@@H]1O	/	/	.	/	10.5	.	/	.	.	.	MrgX1 allo conf=.
Cc1c(Cl)cccc1NC(=O)c1ccccc1-c1ccccc1C(=O)O	.	.	.	.	.	.	/	/	/	/
CC12COC3(C(=O)Nc4ccc(F)cc4)CC1CCC32C (stereo not drawn)	.	.	.	.	11	.	/	.	.	.	MrgX1 allo conf=.
O=C(C1CCCO1)N1CCN(S(=O)(=O)c2ccc(Cl)cc2)CC1 (stereo not drawn)	.	.	.	.	15.2	.	/	.	.	.	MrgX1 allo conf=.
Cc1nnc(SCCn2c(Br)nc3c2c(=O)n(C)c(=O)n3C)s1	.	.	.	.	.	.	/	/	/	/
COc1ccccc1N1CCN(C2=Nc3cccc4cccc2c34)CC1	.	.	.	-7	8.9	.	/	.	.	.	MrgX1 allo conf=.

From PubChem BioAssay
